Active and inactive are the calls of the source. The rule behind the calls is not given here.
What was measured:
[1] = tested on: HeLa; assay: Antiproliferative activity against BRCA1 expressing human HeLa cells; assay type: functional
Procedure, shortened: (§1)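 Antiproliferation in HeLa cells, BRCA1-deficient and BRCA wild-type lines. Read-out is CC50 in nM. Values are means of at least two experiments.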

[2] = target: Poly [ADP-ribose] polymerase 1 (Homo sapiens, UniProt P09874)
[3] = tested on: HeLa; assay: Antiproliferative activity against BRCA1 deficient human HeLa cells; assay type: functional; procedure, shortened: as §1
[4] = tested on: HeLa; assay: Antiproliferative activity against BRCA1 deficient human HeLa cells at 5 uM; assay type: functional, cell-based
[5] = tested on: HeLa; assay: Selectivity for BRCA1 deficient human HeLa cells over BRCA1 expressing HeLa cells; assay type: functional
[6] = Intrinsic clearance in rat liver microsomes; assay type: ADME, Microsome
[7] = target: CYP3A4 (Homo sapiens, UniProt P08684); assay: Inhibition of CYP3A4 at 10 uM; assay type: ADME
Chain of CYP3A4 (P08684 whole entry): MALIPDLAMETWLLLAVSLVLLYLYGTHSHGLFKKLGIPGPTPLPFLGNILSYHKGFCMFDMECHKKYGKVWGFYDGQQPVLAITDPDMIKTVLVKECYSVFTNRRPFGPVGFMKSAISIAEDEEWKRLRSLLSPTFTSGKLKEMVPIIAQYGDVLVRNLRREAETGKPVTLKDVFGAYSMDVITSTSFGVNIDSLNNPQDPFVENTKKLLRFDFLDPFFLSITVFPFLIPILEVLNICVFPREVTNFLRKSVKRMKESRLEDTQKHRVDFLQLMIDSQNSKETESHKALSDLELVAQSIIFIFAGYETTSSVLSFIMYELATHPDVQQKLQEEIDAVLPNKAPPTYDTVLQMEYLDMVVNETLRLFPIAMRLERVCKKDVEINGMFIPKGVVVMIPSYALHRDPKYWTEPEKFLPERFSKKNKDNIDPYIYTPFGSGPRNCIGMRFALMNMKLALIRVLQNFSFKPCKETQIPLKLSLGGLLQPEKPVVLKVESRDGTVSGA

[8] = target: Voltage-gated inwardly rectifying potassium channel KCNH2 (Homo sapiens, UniProt Q12809); assay: Inhibition of human ERG
Chain of Voltage-gated inwardly rectifying potassium channel KCNH2 (Q12809 whole entry): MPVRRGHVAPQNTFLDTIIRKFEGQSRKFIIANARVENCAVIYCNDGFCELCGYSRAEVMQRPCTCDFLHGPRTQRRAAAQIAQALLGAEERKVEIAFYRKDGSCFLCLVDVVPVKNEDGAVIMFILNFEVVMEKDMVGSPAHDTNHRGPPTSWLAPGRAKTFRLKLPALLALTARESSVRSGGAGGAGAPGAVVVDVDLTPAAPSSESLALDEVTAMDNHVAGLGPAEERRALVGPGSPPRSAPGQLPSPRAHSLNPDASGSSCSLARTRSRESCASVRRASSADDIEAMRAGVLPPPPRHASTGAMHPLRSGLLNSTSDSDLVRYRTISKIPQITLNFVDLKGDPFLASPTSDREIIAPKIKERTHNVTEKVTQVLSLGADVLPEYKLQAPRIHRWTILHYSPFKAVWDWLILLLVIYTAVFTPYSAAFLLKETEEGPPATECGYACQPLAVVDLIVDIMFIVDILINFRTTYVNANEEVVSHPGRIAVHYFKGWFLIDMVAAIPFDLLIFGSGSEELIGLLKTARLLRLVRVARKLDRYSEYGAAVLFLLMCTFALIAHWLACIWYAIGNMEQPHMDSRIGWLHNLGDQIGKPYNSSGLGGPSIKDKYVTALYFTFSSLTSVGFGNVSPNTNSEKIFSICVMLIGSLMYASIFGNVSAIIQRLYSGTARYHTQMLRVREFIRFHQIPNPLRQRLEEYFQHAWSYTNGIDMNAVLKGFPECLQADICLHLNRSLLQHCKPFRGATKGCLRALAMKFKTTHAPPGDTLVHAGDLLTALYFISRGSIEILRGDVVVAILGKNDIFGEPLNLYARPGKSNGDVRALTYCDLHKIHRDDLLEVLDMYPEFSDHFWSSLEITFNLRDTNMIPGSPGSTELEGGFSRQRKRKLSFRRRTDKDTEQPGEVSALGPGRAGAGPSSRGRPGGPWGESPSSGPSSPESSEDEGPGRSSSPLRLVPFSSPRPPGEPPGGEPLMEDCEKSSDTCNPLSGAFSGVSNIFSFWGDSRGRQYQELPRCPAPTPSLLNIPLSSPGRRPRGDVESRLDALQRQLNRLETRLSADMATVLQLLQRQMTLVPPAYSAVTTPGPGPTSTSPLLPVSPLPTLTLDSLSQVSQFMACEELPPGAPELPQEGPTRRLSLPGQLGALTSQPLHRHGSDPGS

[9] = Induction of CYP450 at 10 uM relative to refampicin; assay type: ADME
[10] = Clearance in rat; assay type: ADME, organism-based; settings: in vivo
[11] = Oral bioavailability in rat; assay type: ADME, organism-based; settings: in vivo
[12] = Intrinsic clearance in human liver microsomes; assay type: ADME, Microsome
[13] = Drug excretion in iv dosed rat urine after 24 hrs; assay type: ADME, organism-based; settings: read-out: Activity
[14] = Volume of distribution at steady state in rat; assay type: ADME, organism-based; settings: in vivo, read-out: Vdss
[15] = Half life in rat; assay type: ADME, organism-based; settings: in vivo
[16] = Drug excretion in iv dosed rat bile after 72 hrs; assay type: ADME, organism-based; settings: read-out: Activity
[17] = Drug excretion in iv dosed rat urine after 72 hrs; assay type: ADME, organism-based; settings: read-out: Activity
[18] = target: CYP2D6 (Homo sapiens, UniProt P10635); assay: Inhibition of CYP2D6 at 10 uM; assay type: ADME
Chain of CYP2D6 (P10635 whole entry): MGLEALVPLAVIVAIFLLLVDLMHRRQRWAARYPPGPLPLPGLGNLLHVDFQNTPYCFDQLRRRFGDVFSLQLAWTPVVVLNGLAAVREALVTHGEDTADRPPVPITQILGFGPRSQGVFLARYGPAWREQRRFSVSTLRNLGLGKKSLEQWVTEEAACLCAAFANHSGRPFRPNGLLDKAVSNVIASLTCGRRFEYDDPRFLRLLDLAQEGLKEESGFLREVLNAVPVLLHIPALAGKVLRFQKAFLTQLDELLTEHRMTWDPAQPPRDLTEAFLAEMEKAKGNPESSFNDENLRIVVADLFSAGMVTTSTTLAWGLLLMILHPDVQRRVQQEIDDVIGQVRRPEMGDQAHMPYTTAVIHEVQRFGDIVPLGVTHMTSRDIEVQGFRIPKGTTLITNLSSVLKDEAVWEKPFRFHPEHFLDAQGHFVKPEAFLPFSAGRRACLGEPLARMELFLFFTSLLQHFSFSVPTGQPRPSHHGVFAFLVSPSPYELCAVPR

Chain of Poly [ADP-ribose] polymerase 1 (P09874 whole entry): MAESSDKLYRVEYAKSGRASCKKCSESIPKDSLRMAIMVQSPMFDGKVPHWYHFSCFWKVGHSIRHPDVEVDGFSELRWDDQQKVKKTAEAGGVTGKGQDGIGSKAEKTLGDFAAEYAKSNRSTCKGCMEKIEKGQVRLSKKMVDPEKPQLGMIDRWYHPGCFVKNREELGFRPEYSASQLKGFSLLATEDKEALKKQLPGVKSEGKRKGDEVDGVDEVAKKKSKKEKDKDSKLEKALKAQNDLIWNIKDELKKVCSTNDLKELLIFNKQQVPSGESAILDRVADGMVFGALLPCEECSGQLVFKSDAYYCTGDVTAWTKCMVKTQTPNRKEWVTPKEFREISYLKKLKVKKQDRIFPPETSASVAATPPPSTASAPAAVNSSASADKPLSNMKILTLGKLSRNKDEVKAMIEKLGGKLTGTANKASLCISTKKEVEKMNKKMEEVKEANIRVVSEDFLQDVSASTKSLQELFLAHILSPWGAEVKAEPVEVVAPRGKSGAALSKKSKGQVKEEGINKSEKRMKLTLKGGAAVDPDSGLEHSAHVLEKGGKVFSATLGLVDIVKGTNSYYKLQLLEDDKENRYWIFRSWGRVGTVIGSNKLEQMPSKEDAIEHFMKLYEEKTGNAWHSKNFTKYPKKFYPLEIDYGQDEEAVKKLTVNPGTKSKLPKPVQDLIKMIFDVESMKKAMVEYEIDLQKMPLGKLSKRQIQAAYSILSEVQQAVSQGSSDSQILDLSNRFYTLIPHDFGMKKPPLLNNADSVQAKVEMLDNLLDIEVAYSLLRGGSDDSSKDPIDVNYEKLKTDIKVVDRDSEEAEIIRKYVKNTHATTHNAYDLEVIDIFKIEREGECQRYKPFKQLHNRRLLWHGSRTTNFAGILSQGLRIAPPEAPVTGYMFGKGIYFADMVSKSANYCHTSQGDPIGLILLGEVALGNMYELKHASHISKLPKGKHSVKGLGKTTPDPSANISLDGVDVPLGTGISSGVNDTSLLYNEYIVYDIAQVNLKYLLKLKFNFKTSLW

| Compound | CC50 [1] | IC50 [2] | CC50 [3] | also measured |
| --- | --- | --- | --- | --- |
| Cc1c(Cc2ccc(F)c(C(=O)N3CCN(C(=O)[C@@H]4CCCN4)CC3)c2)n[nH]c(=O)c1C | > 10000 nM | 3.1 nM | 3000 nM |  |
| Cc1c(Cc2ccc(F)c(C(=O)N3CCN(C(=O)C(C)(C)N(C)C)CC3)c2)n[nH]c(=O)c1C | > 2500 nM | 1.8 nM | 360 nM |  |
| Cc1c(Cc2ccc(F)c(C(=O)N3CCN(C(=O)C4CCNC4)CC3)c2)n[nH]c(=O)c1C (stereo not given) | > 5000 nM | 3.9 nM | > 5000 nM | Activity [4]: inactive |
| Cc1c(Cc2ccc(F)c(C(=O)N3CCN(C(=O)[C@@]4(C)CCCN4)CC3)c2)n[nH]c(=O)c1C | > 5000 nM | 1.3 nM | 45 nM | Ratio [5]: 100 |
| Cc1c(Cc2ccc(F)c(C(=O)N3CCN(C(=O)C4(C)CCCCN4)CC3)c2)n[nH]c(=O)c1C (stereo not given) | > 20000 nM | 12 nM | 2000 nM |  |
| Cc1c(Cc2ccc(F)c(C(=O)N3CCN(C(=O)C4(N(C)C)CC4)CC3)c2)n[nH]c(=O)c1C | 7700 nM | 5.7 nM | 350 nM |  |
| Cc1c(Cc2ccc(F)c(C(=O)N3CCN(C(=O)[C@@]4(Cc5ccc(F)cc5)CCCN4)CC3)c2)n[nH]c(=O)c1C | 15000 nM | 4.2 nM | 290 nM |  |
| Cc1c(Cc2ccc(F)c(C(=O)N3CCN(C(=O)C4(NCC5CC5)CCCCC4)CC3)c2)n[nH]c(=O)c1C | 1900 nM | 3.5 nM | 170 nM |  |
| Cc1c(Cc2ccc(F)c(C(=O)N3CCN(C(=O)C4(Nc5ccccc5)CCCC4)CC3)c2)n[nH]c(=O)c1C | 870 nM | 3.9 nM | 130 nM |  |
| Cc1c(Cc2ccc(F)c(C(=O)N3CCN(C(=O)[C@H]4CCCN4)CC3)c2)n[nH]c(=O)c1C | > 10000 nM | 2.7 nM | 220 nM |  |
| CCN1CCCC12CCN(C(=O)c1cc(Cc3n[nH]c(=O)c(C)c3C)ccc1F)CC2 | > 5000 nM | 9.7 nM | 170 nM |  |
| C=CCC1(C(=O)N2CCN(C(=O)c3cc(Cc4n[nH]c(=O)c(C)c4C)ccc3F)CC2)CCCN1 (stereo not given) | 19000 nM | 1.8 nM | 31 nM |  |
| CNC1(C(=O)N2CCN(C(=O)c3cc(Cc4n[nH]c(=O)c(C)c4C)ccc3F)CC2)CCCC1 | > 5000 nM | 2.7 nM | 81 nM |  |
| Cc1c(Cc2ccc(F)c(C(=O)N3CCN(C(=O)[C@]4(C)CCCN4)CC3)c2)n[nH]c(=O)c1C | > 40000 nM | 3.8 nM | 780 nM |  |
| CNC(C)(C)C(=O)N1CCN(C(=O)c2cc(Cc3c[nH]c(=O)c4cc(Cl)c(Cl)n34)ccc2F)CC1 | > 5000 nM | 2 nM | 53 nM | Ratio [5]: >100; microsomal CLint [6]: 122 µL/min/mg; inhibition at 10 µM [7]: 25%; IC50 [8]: 11000 nM; Activity [9]: 14%; clearance [10]: > 200 mL/min/kg |
| Cc1c(Cc2ccc(F)c(C(=O)N3CCN(C(=O)[C@]4(Cc5ccc(F)cc5)CCCN4)CC3)c2)n[nH]c(=O)c1C | 3300 nM | 2.5 nM | 15 nM |  |
| Cc1c(Cc2ccc(F)c(C(=O)N3CCN(C(=O)C4(Cc5ccc(F)cc5)CCCN4)CC3)c2)n[nH]c(=O)c1C (stereo not given) | 2700 nM | 3.6 nM | 9.1 nM | inhibition at 10 µM [7]: 73% |

| Compound | CC50 [1] | IC50 [2] | CC50 [3] | also measured |
| --- | --- | --- | --- | --- |
| Cc1c(Cc2ccc(F)c(C(=O)N3CCN(C(=O)C4(N5CCCC5)CCCC4)CC3)c2)n[nH]c(=O)c1C | 1500 nM | 2.7 nM | 89 nM |  |
| CCC1(C(=O)N2CCN(C(=O)c3cc(Cc4n[nH]c(=O)c(C)c4C)ccc3F)CC2)CCCN1 (stereo not given) | 16000 nM | 3.8 nM | 24 nM | microsomal CLint [6]: 6 µL/min/mg; bioavailability [11]: < 3%; microsomal CLint [12]: 13 µL/min/mg |
| CCNC1(C(=O)N2CCN(C(=O)c3cc(Cc4n[nH]c(=O)c(C)c4C)ccc3F)CC2)CCCC1 | 4000 nM | 3.1 nM | 91 nM |  |
| CNC(C)(C)C(=O)N1CCN(C(=O)c2cc(Cc3n[nH]c(=O)c(C)c3C)ccc2F)CC1 | > 5000 nM | 3.7 nM | 280 nM | microsomal CLint [6]: 7 µL/min/mg; clearance [10]: 64 mL/min/kg; microsomal CLint [12]: 10 µL/min/mg |
| Cc1c(Cc2ccc(F)c(C(=O)N3CCC4(CCCN4)CC3)c2)n[nH]c(=O)c1C | > 5000 nM | 2.6 nM | 49 nM | microsomal CLint [6]: < 1 µL/min/mg; dose excreted at 24 h [13]: 37%; Vd [14]: 6.7 L/kg; half-life [15]: 3.7 h; clearance [10]: 57 mL/min/kg; microsomal CLint [12]: < 1 µL/min/mg |
| Cc1c(Cc2ccc(F)c(C(=O)N3CCN(C(=O)C4(C)CCCO4)CC3)c2)n[nH]c(=O)c1C (stereo not given) | 11000 nM | 2.8 nM | 380 nM |  |
| Cc1c(Cc2ccc(F)c(C(=O)N3CCC4(CCN4)CC3)c2)n[nH]c(=O)c1C | > 5000 nM | 4.6 nM | > 5000 nM |  |
| Cc1c(Cc2ccc(F)c(C(=O)N3CCC4(CCCN4C)CC3)c2)n[nH]c(=O)c1C | > 5000 nM | 4.5 nM | 100 nM |  |
| Cc1c(Cc2ccc(F)c(C(=O)N3CCN(C(=O)C4(NCC5CC5)CCC4)CC3)c2)n[nH]c(=O)c1C | 450 nM | 3.2 nM | 24 nM |  |
| CNC1(C(=O)N2CCN(C(=O)c3cc(Cc4n[nH]c(=O)c(C)c4C)ccc3F)CC2)CC1 | > 5000 nM |  | 240 nM |  |
| Cc1c(Cc2ccc(F)c(C(=O)N3CCN(C(=O)C4(NCC5CC5)CCCC4)CC3)c2)n[nH]c(=O)c1C | 2100 nM | 2.4 nM | 71 nM |  |
| Cc1c(Cc2ccc(F)c(C(=O)N3CCC4(CCNC4)CC3)c2)n[nH]c(=O)c1C | > 5000 nM | 4.7 nM | > 5000 nM |  |
| Cc1c(Cc2ccc(F)c(C(=O)N3CCN(C(=O)C4(Cc5ccccc5)CCCN4)CC3)c2)n[nH]c(=O)c1C (stereo not given) | > 5000 nM | 3.3 nM | 53 nM |  |
| Cc1c(Cc2ccc(F)c(C(=O)N3CCN(C(=O)[C@@]4(C)CCN4)CC3)c2)n[nH]c(=O)c1C | > 40000 nM | 3.1 nM | 78 nM | microsomal CLint [6]: < 1 µL/min/mg; dose excreted at 24 h [13]: 11%; bioavailability [11]: < 3%; microsomal CLint [12]: 3 µL/min/mg |
| Cc1c(Cc2ccc(F)c(C(=O)N3CCN(C(=O)C4(C)CCCN4)CC3)c2)n[nH]c(=O)c1C (stereo not given) | > 5000 nM | 2.8 nM | 90 nM | Ratio [5]: 30; microsomal CLint [6]: < 1 µL/min/mg; dose excreted at 72 h [16]: 3%; clearance [10]: 38 mL/min/kg; bioavailability [11]: < 3%; dose excreted at 72 h [17]: 82%; microsomal CLint [12]: < 1 µL/min/mg |
| O=C(c1cc(Cc2c[nH]c(=O)c3cc(Cl)c(Cl)n23)ccc1F)N1CCC2(CCCN2)CC1 | > 5000 nM | 2.5 nM | 48 nM | Ratio [5]: >100; microsomal CLint [6]: 65 µL/min/mg; inhibition at 10 µM [18]: 35%; IC50 [8]: 12000 nM; clearance [10]: 130 mL/min/kg |

— ChEMBL document CHEMBL1158507, “Development of substituted 6-[4-fluoro-3-(piperazin-1-ylcarbonyl)benzyl]-4,5-dimethylpyridazin-3(2H)-ones as potent poly(ADP-ribose) polymerase-1 (PARP-1) inhibitors active in BRCA deficient cells” (Bioorg Med Chem Lett, 2010)
